PMC7115674 (Peptides, 2008)
“Also recorded” adds a separate entry of the source. Where two headings read alike, the source gives them in different places.

Tests used:
[1] = system: a Helminthosporium species; test: Antifungal activity, a Helminthosporium species; assay type: cell-based; settings: in words
How it was run: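 Mycelial disk-diffusion assay on potato dextrose agar. After the colony developed, sterile paper disks (0.625 cm) were placed 1 cm from the colony rim. Each disk received test peptide (60 μg or 300 μg) in 20 mM PBS, pH 6.0, and buffer served as the control. Plates were incubated at 23 °C for 72 h and scored for crescents of inhibition around the disks.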

[2] = system: Mycosphaerella arachidicola; test: Antifungal activity, mycelial growth inhibition, Mycosphaerella arachidicola; assay type: cell-based
How it was run: (§1)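 Four doses of test peptide were mixed separately into potato dextrose agar at 45 °C and poured into small plates. Each plate then received an equal amount of mycelia, with a buffer-only control. After 72 h at 23 °C, colony area was measured. % inhibition = reduction in colony area relative to the control. IC50 was read from the % reduction versus concentration plot at 50% reduction.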

[3] = system: HIV-1 integrase; test: HIV-1 integrase inhibition; assay type: biochemical; settings: data not shown
[4] = system: trypsin; test: Trypsin-inhibitory activity; assay type: biochemical
[5] = system: Fusarium oxysporum; test: Antifungal activity, mycelial growth inhibition, Fusarium oxysporum; assay type: cell-based
How it was run: as §1

[6] = system: severe acute respiratory syndrome (SARS) coronavious (CoV) protease; assay type: biochemical
[7] = system: Valsa mali; test: Antifungal activity, mycelial growth inhibition, Valsa mali; assay type: cell-based; settings: read-out: IC50 of antifungal activity; potato dextrose agar, 23 °C, 72 h; 50% reduction in area of mycelial colony
How it was run: as §1

[8] = system: tumor cells; test: Antiproliferative activity on tumor cells, line not specified; assay type: cell-based; settings: in words
How it was run: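 MCF-7 breast cancer and HepG2 hepatoma cells were suspended in RPMI at 2 × 10^4 cells/ml, seeded and incubated for 24 h. Graded concentrations of test peptide in complete RPMI were added for 72 h. MTT (5 mg/ml stock in PBS) was added for 4 h, plates were centrifuged, formazan was dissolved in DMSO and absorbance read at 590 nm.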

[9] = system: mouse splenocytes; test: Mitogenic activity; assay type: cell-based; settings: data not shown; Con A positive control
[10] = Thermal and pH stability of antifungal activity; assay type: physicochemical; settings: for thermostability: antifungal activity after thermal pretreatment
How it was run: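 Test peptide was pretreated at 0–100 °C for 10 min or at pH 0–3 and 10–14 for 30 min. Ions were also tested. Residual antifungal activity was then measured by the paper-disk assay on potato dextrose agar (2 μg peptide per disk, buffer control disk, 23 °C, 72 h), scoring inhibition crescents.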

[11] = system: fungal species; test: Antifungal activity, fungal species in general or not specified; assay type: cell-based; settings: for antifungal activity: in words
[12] = system: HIV-1 reverse transcriptase; test: HIV-1 reverse transcriptase inhibitory activity; assay type: biochemical; settings: in words
[13] = system: Helminthosporium maydis; test: Antifungal activity, mycelial growth inhibition, Helminthosporium maydis; assay type: cell-based; settings: read-out: IC50 of antifungal activity; potato dextrose agar, 23 °C, 72 h; 50% reduction in area of mycelial colony
How it was run: as §1

[14] = system: mouse splenocytes; settings: toward mouse splenocytes; cited from earlier work
[15] = system: severe acute respiratory syndrome (SARS) coronavious (CoV) protease; settings: cited from earlier work
[16] = system: HIV-1 integrase; settings: cited from earlier work
[17] = system: tumor cells; settings: in words; cited from earlier work
[18] = system: Fusarium oxysporum; settings: in words; cited from earlier work
[19] = system: Mycosphaerella arachidicola; settings: in words; cited from earlier work
[20] = system: hepatoma HepG2 cell line; settings: read-out: IC50, antiproliferative activity; cited from earlier work
[21] = system: a Helminthosporium species; settings: in words; cited from earlier work
[22] = system: breast cancer MCF-7 cell line; settings: read-out: IC50, antiproliferative activity; cited from earlier work
[23] = system: fungal species; settings: in words; cited from earlier work
[24] = system: HIV-1 reverse transcriptase; settings: cited from earlier work
[25] = system: trypsin; settings: in words; cited from earlier work
[26] = read-out: IC50 of antifungal activity, potato dextrose agar, 23 °C, 72 h, 50% reduction in area of mycelial colony

PEGPFQGPKATKPGDLAXQTWGGWXGQTPKY [kale antifungal peptide]
antifungal activity toward a Helminthosporium species [1]: antifungal activity toward F. oxysporum, M. arachidicola and a Helminthosporium species | antifungal activity toward M. arachidicola ([2]; in words): antifungal activity toward F. oxysporum, M. arachidicola | IC50 [2, 26]: 2400 nM | HIV-1 integrase inhibitory activity [3]: devoid of | trypsin inhibitory activity toward BAEE ([4]; BAEE as substrate, tested up to 50 μM, detailed data not shown): lacked trypsin inhibitory activity | trypsin inhibitory activity toward casein ([4]; casein as substrate, tested up to 10 μM, detailed data not shown): lacked trypsin inhibitory activity | trypsin inhibitory activity ([4]; substrate not specified, in words): did not exhibit trypsin inhibitory activity | antifungal activity toward F. oxysporum ([5]; in words): antifungal activity toward F. oxysporum | IC50 [5, 26]: 4300 nM | SARS proteinase inhibitory activity [6]: devoid of | IC50 [7]: 150 nM | antiproliferative activity [8]: demonstrated antiproliferative activity; also recorded: antiproliferative activity toward tumor cells; also recorded: potent antiproliferative | mitogenic activity [9]: devoid of mitogenic activity | pH stability ([10]; antifungal activity after pH pretreatment, in words): remarkable thermostability and pH stability | thermostability ([10]; in words): remarkable thermostability | thermostability ([10]; in words, listed as antifungal peptide): pronounced thermostability | acid pH range after which antifungal activity was retained ([10]; pH, pretreatment 30 min, tested pH 0–3, paper disk assay, 2 μg peptide per disk): 2–3 | antifungal potency compared with other antifungal proteins ([11]; compared with antifungal proteins of refs 31, 32, 40): more potent than that of the antifungal proteins | antifungal activity [11]: broad spectrum of antifungal activity; also recorded: exhibit antifungal activity | antifungal activity ([11]; listed as antifungal peptide): stable and broad-spectrum antifungal activity | HIV-1 reverse transcriptase inhibitory activity [12]: HIV-1 reverse transcriptase inhibitory activity; also recorded: potent antiproliferative and HIV-1 reverse transcriptase inhibitory activities | IC50 [13]: 2100 nM

ALSCGTVSGNLAACAGYV [B. campestris antifungal peptide]
mitogenic activity [14]: devoid of mitogenic activity toward mouse splenocytes | SARS proteinase inhibitory activity [15]: Neither kale nor B. campestris antifungal peptide demonstrated HIV-1 integrase inhibitory and SARS proteinase inhibitory activities | HIV-1 integrase inhibitory activity [16]: Neither kale nor B. campestris antifungal peptide demonstrated HIV-1 integrase inhibitory | antiproliferative activity toward tumor cells [17]: antiproliferative activity toward tumor cells | antifungal activity toward F. oxysporum [18]: antifungal activity toward F. oxysporum | antifungal activity toward M. arachidicola [19]: antifungal activity toward F. oxysporum, M. arachidicola | IC50 [20]: 5800 nM | antifungal activity toward a Helminthosporium species [21]: antifungal activity toward F. oxysporum, M. arachidicola and a Helminthosporium species | IC50 [22]: 1600 nM | antifungal activity [23]: with antifungal activity | HIV-1 reverse transcriptase inhibitory activity ([24]; in words): HIV-1 reverse transcriptase inhibitory activity | IC50 ([24]; read-out: IC50, HIV-1 reverse transcriptase inhibitory activity): 4000 nM

SECLKEYGGDVGFGFCAPRIYPSFCVQRC [Brassica napus trypsin inhibitor]
trypsin inhibitory activity [25]: manifest trypsin inhibitory activity
